Data on four compounds can be found in ChEMBL document CHEMBL1156875, “Anti-influenza drug discovery: structure-activity relationship and mechanistic insight into novel angelicin derivatives” (J Med Chem, 2010).

Activity calls are given as the source filed them. No cut-off for these calls is given here. Bounds are passed on as bounds.

Series [1] concerns Influenza A virus. Kind of series: Antiviral activity against human influenza A virus A/TW/3446/04 (H3N2) in MDCK cells assessed as reduction of virus-induced cytopathic effect. Format: functional, organism-based. In outline:
(§1)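 MDCK cells (1.1 × 10^5 cells/mL in DMEM + 10% FBS) grown 24-30 h at 37 C to about 90% confluency. Virus (100 TCID50) premixed with serially diluted compound, adsorbed 1 h at 37 C. Overlay of serum-free DMEM with trypsin 2.5 μg/mL and 0.1% DMSO, then 72 h at 37 C. Formaldehyde fixation, crystal violet stain, A570. IC50 = 50% CPE reduction versus virus control. Triplicate, at least two runs.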
In general terms: Cytopathic effects are the visible damage that an infection or toxin causes in cultured cells.

For series [2], the system named is Influenza B virus. In words: Antiviral activity against human influenza B virus B/TW/99/07 in MDCK cells assessed as reduction of virus-induced cytopathic. The format is functional, organism-based. The conditions noted are these: B/TW/99/07, MDCK. In outline:
as §1

In series [3] the test system is Influenza B virus. Kind of series: Antiviral activity against human influenza B virus B/TW/710/05 in MDCK cells assessed as reduction of virus-induced cytopathic. Format: functional, organism-based. Conditions: B/TW/710/05, MDCK. In outline: as §1
Series [4] relates to Influenza A virus. In words: Antiviral activity against human influenza A virus A/WSN/33 (H1N1) in MDCK cells assessed as reduction of virus-induced cytopathic effect. Format: functional, organism-based. Conditions: A/WSN/1933(H1N1). In outline: as §1
Series [5] relates to Influenza B virus. In words: Antiviral activity against human influenza B virus B/TW/70325/05 in MDCK cells assessed as reduction of virus-induced cytopathic. The conditions noted are these: B/TW/70325/05, MDCK. The format is functional, organism-based. The gist of the method:
as §1

Series [6] concerns Influenza A virus. Kind of series: Antiviral activity against human influenza A virus A/TW/141/04 (H1N1) in MDCK cells assessed as reduction of virus-induced cytopathic effect. Format: functional, organism-based. The gist of the method: as §1
Series [7] relates to Influenza A virus. In words: Antiviral activity against human influenza A virus A/WSN/33 (H1N1) in MDCK cells assessed as reduction of plaque formation at 20 nM. Format: functional, A/WSN/1933(H1N1). Set-up: scale not given: the % may be the effect or the level left. In outline:
(§2)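 Six-well MDCK monolayers (5.5 × 10^5 cells/well, overnight) infected with about 125 PFU/well of A/WSN/33 with or without compound, adsorbed 1 h at 37 C, then washed with HBSS. Agarose 0.3% overlay in trypsin-containing serum-free medium carrying the same compound level, 48 h at 37 C, 5% CO2. Fixed, crystal violet stained, plaques counted relative to virus control.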

Series [8] in a line: Cytotoxicity against MDCK cells after 72 hrs. The conditions noted are these: dog. Format: cell-based, Canis lupus familiaris. In outline:
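Uninfected MDCK monolayers (seeded at 1.1 × 10^5 cells/mL, grown 24-30 h to about 90% confluency) exposed to graded compound concentrations for 72 h at 37 C. Read by formaldehyde fixation, 0.1% crystal violet staining and absorbance at 570 nm. CC50 = concentration reducing viability to 50% of control. Triplicate, repeated at least twice.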

Series [9] deals with Influenza A virus. In words: Antiviral activity against human influenza A virus A/WSN/33 (H1N1) assessed as inhibition of guinea pig red blood cells at 25 uM by hemagglutinination inhibition assay. The format is functional, organism-based. Conditions: A/WSN/1933(H1N1). In outline:
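Hemagglutination inhibition format: A/WSN/33 attachment to guinea pig red blood cells tested with compound at 25 μM.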

Series [10] has as its system Influenza A virus. Kind of series: Antiviral activity against human influenza A virus A/WSN/33 (H1N1) in MDCK cells assessed as reduction of dsRNA by immunofluorescence microscopic analysis. Format: functional, organism-based. Conditions: A/WSN/1933(H1N1). In outline: (§3)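 Influenza-infected MDCK cells examined by immunofluorescence microscopy with anti-dsRNA, anti-NP and anti-M1 antibodies to visualise viral RNA and proteins.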

For series [11], the system named is Influenza A virus. In words: Antiviral activity against human influenza A virus A/WSN/33 (H1N1) in MDCK cells assessed as reduction of plaque formation at 100 nM. Conditions: A/WSN/1933(H1N1). Format: functional, organism-based. The gist of the method:
as §2

Series [12] relates to Influenza A virus. In words: Antiviral activity against human influenza A virus A/WSN/33 (H1N1) in MDCK cells assessed as prevention of progeny formation up to 4 hrs by time-of-addition study. Format: functional, organism-based. The conditions noted are these: A/WSN/1933(H1N1). The gist of the method: (§4)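 MDCK (2.4 × 10^5 cells/well, six-well) infected at MOI 0.001 on ice for 1 h, washed, fresh medium set as 0 h pi. Compound at 1 μM present only during −1 to 0, 0-2, 2-4, 4-6 or 6-8 h, then washed off. Incubated in fresh medium to 12 h pi; supernatant virus yield titrated by plaque assay.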

For series [13], the system named is Influenza A virus. In words: Antiviral activity against human influenza A virus A/WSN/33 (H1N1) in MDCK cells assessed as reduction of NP protein by immunofluorescence microscopic analysis. Format: functional, organism-based. The conditions noted are these: A/WSN/1933(H1N1). The gist of the method: as §3
Series [14] relates to Influenza A virus. Kind of series: Antiviral activity against human influenza A virus A/WSN/33 (H1N1) in MDCK cells assessed as prevention of progeny formation after 4 to 8 hrs by time-of-addition study. Format: functional, organism-based. Conditions: A/WSN/1933(H1N1). In outline:
as §4

Series [15] has as its system Influenza A virus. In words: Antiviral activity against human influenza A virus A/WSN/33 (H1N1) in MDCK cells assessed as reduction of M1 protein by immunofluorescence microscopic analysis. Conditions: A/WSN/1933(H1N1). The format is functional, organism-based. The gist of the method: as §3

For the compound `CC(=O)N[C@H]1[C@H]([C@H](O)[C@H](O)CO)OC(C(=O)O)=C[C@@H]1NC(=N)N` [ZANAMIVIR], the IC50 in the series with Influenza A virus [1] was 30 nM; in the series on Influenza B virus [2], 100 nM; in the series on Influenza B virus [3], 30 nM; with Influenza A virus [4], 60 nM; in the series with Influenza B virus [5], 20 nM; with Influenza A virus [6], 350 nM.

As for `Cc1cc(=O)oc2c1ccc1oc(C(=O)c3cccs3)c(-c3ccccc3)c12`, the Activity in the series with Influenza A virus [7] came out at 50%. Besides, the IC50 with Influenza A virus [1] stood at 150 nM; with Influenza B virus [2], 40 nM; with Influenza B virus [3] it was 90 nM; with Influenza A virus [4], 70 nM; in the series with Influenza B virus [5] it was 90 nM; with Influenza A virus [6], 90 nM. Moreover, the CC50 at 72 h in series [8] is above 25000 nM. Also, the outcome in the series on Influenza A virus [9] and with Influenza A virus [14] was inactive. Besides, the outcome with Influenza A virus [10], with Influenza A virus [11], in the series with Influenza A virus [12], with Influenza A virus [13] and in the series on Influenza A virus [15] was Active.

`CCCCCCc1c(C(=O)c2ccccc2)oc2ccc3c(C)cc(=O)oc3c12`: in the series on Influenza A virus [4], the half-maximal inhibitory concentration (IC50) was 650 nM. The CC50 at 72 h in series [8] was above 25000 nM.

For the compound `C/C=C/C(=O)Oc1cccc2oc(C(=O)c3ccccc3)c(-c3ccccc3)c12`, in the series on Influenza A virus [4], the IC50 is 20800 nM. The CC50 at 72 h in [8] is above 25000 nM.

A word on the IC50: it is the concentration needed to halve the response being measured. What is called CC50 is the concentration that lowers cell viability or growth by half.
